HNF4A DNA FP = change in binding of human HNF4 alpha to DNA. P41235. HNF4a-FITC DNA binding, fluorescence polarization, 1 h. activity change, % at 10 µM. 360,000 compounds, 0.3% hits. AID 1224865; in the data active = activity change above about 30%, passing the limit was not always enough
EBNA-1 inhibitor = blocks EBNA-1 binding to DNA | 300,000 compounds, 0.34% hits | inhibition, % at 14.8 µM | EBNA-1 DNA binding, fluorescence polarization | AID 1950; in the data active = inhibition above about 28%
CSN inh = CSN deneddylation inhibition. inhibition, % at 12.5 µM. Q92905. AID 651999. 360,000 compounds, 0.38% hits. Purified CSN, SCF-Nedd8-OG deneddylation, fluorescence polarization;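 active = pattern-corrected inhibition above about 35%, with an unprinted fluorescence ratio check between 0.5 and 1.5, limit read from the data, passing the limit was not always enough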;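 note: 0% = enzyme with substrate and 100% = substrate without enzyme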
Target sequence (Q92905 whole entry, looked up, one chain of several): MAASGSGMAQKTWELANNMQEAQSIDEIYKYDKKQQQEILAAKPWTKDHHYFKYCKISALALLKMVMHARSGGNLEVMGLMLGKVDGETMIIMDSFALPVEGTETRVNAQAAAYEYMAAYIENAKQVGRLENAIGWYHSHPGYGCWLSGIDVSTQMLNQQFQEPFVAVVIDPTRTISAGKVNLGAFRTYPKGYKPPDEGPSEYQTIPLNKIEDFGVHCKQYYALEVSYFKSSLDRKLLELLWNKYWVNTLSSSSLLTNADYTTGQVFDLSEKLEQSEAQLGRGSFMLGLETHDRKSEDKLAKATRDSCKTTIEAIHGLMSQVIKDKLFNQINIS
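Schedule: reaction 90 min, room temperature / Assay system: HEK293T-derived human Csn5 enzyme / Input: Csn5 at 0.24 nM final / Measure: inhibition of Csn5 cleavage, % / Control set: substrate-only high control, full reaction low control / Technique: fluorescence polarization of the substrate / Buffer or medium: Tris/NaCl/DTT buffer, pH 7.5 / Reagent: SCFSkp2-Nedd8OG substrate at 10 nM final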
Bfl-1 A1 inh = inhibitors of the anti-apoptotic protein A1, read as caspase activation. MEF A1-2A-BIM cells, Caspase-Glo 3/7 luminescence, 3 h; percent of clofoctol response, vehicle zero. caspase activation, % (test concentration not listed). 330,000 compounds, 0.066% hits;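 active = over half of replicate activation scores above 10%, or exactly half above 10 with the replicate mean above 10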
ZTA counter = blocks Epstein-Barr virus ZTA, an EBNA-1 counter-screen | 320,000 compounds, 0.15% hits | ZTA-DNA binding, fluorescence polarization | inhibition, % at 11 µM | AID 2234; in the data active = inhibition above about 33%
LANA-H2B inh = blocks KSHV LANA binding to histone H2A/H2B; inhibition, % (test concentration not listed); cell-free LANA-H2A/H2B peptide, fluorescence polarization; AID 2629; Q9QR71; 320,000 compounds, 0.6% hits; in the data active = inhibition mostly above about 10%, no sharp cut-off; inactive = mostly below about 6.7%
CSN deneddyl val = validation of inhibitors of human CSN-mediated cullin deneddylation; shares compounds with CSN inh; Csn5 deneddylation of SCF-Nedd8OG, fluorescence polarization, 90 min; inhibition, % at 16.6 µM; 540 compounds, 62% hits; AID 720654; in the data active = inhibition above about 50%;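 note: 0% = DMSO with enzyme and 100% = no enzyme wells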
MMP-2 counter = MMP-2 (human) inhibition, counter-screen for CSN hits; shares compounds with CSN inh; recombinant MMP-2, FRET substrate fluorescence, 60 min; inhibition, % at 16.6 µM; 540 compounds, 33% hits; AID 720655;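 active = corrected plate-normalized z-score of 5 or more, or -5 or less, or inhibition of 15% or more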;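 note: plate controls were DMSO wells with enzyme for no effect and buffer wells lacking MMP-2 for full effect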
Thrombin counter = blocks bovine thrombin in a CSN deneddylation counter-screen | shares compounds with CSN inh | inhibition, % at 16.6 µM | bovine thrombin cleavage of Ub4-pepOG, fluorescence polarization | AID 720656 | 540 compounds, 49% hits;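 active = inhibition at or above a set limit, with a fluorescence interference ratio between 0.5 and a set maximum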
Active calls of the source: *; . = no result given. A selection: hits, their analogues and other compounds. The true share with any hit is near 1.5%.

SMILES | HNF4A DNA FP | EBNA-1 inhibitor | CSN inh | Bfl-1 A1 inh | ZTA counter | LANA-H2B inh | CSN deneddyl val | MMP-2 counter | Thrombin counter
Cc1cc(C=C2C(=O)NC(=S)NC2=O)c(C)n1C1CCCC1 | 1 | -11 | 15 | 0 | -10 | -2 | . | . | .
NC(=O)c1ccc(N=Cc2c(O)n(Cc3ccco3)c(=O)[nH]c2=O)cc1 | -26 | -5 | 45* | 1 | 5 | 2 | 39 | 55* | 1
CC1(C)OC(c2ccccc2)=C/C(=C/C=C2C(=O)NC(=O)NC2=O)O1 | 184 | 1 | 96* | 1 | 16 | -6 | 195* | -4 | -8
CNC(=O)Oc1ccc(N(C)C)cc1C(C)C | 1 | -3 | 0 | 0 | 1 | -4 | . | . | .
CCCCn1c(O)c(/C=N/N2CCOCC2)c(=O)[nH]c1=S | 4 | -6 | 2 | 0 | 14 | -3 | . | . | .
CNC(=S)N1CCN(CCN=Cc2c(O)n(-c3ccc(C)cc3)c(=S)[nH]c2=O)CC1 | 0 | 8 | -8 | 0 | 7 | -6 | . | . | .
CC(C)(C)n1nnnc1C(C1CC1)N1CCC(n2c(=O)[nH]c3ccccc32)CC1 (stereo not drawn) | 1 | . | -1 | . | . | . | . | . | .
CC(C)(C)c1ccc(O)c(N=Cc2c(O)ccc3ccccc23)c1 | 76 | 0 | 57* | 0 | 3 | 11 | 67* | -19 | 61*
CCN1C(=O)C(=Cc2ccc(N3CCOCC3)o2)C(=O)N(CC)C1=S | 48* | 0 | 106* | 0 | 6 | -4 | 62* | -24 | 69*
CC(C)OP(=O)(Oc1ccc(C(O)C(Cl)(Cl)Cl)cc1)OC(C)C (stereo not drawn) | 1 | -2 | 2 | 0 | -8 | 2 | . | . | .
CCCCn1c(O)c(/C=C/C=Nc2ccccc2)c(=O)[nH]c1=O | 55* | 5 | 47* | 2 | -3 | -12 | 50 | -11 | 37*
CCOc1ccc(N2C(=O)/C(=C/c3ccc(C)o3)C(=O)NC2=S)cc1 | 21 | -12 | 27 | -1 | 2 | 1 | . | . | .
Cc1ccc(/C=C2\C(=O)NC(=S)N(c3cccc(F)c3)C2=O)o1 | 21 | 11 | 45* | 1 | 18 | 5 | 65* | 35* | 54*
Cc1cc(C=C2C(=O)N(C)C(=S)N(C)C2=O)c(C)n1C1CCCCC1 | 20 | -12 | 49* | 0 | 11 | -6 | 113* | 1 | 3
C=C1C(=O)O[C@@H]2C[C@@H](C)[C@@H]3C=CC(=O)[C@@]3(C)[C@@H](OC(=O)CC(=O)O[C@H]3[C@@H]4C(=C)C(=O)O[C@@H]4C[C@@H](C)[C@@H]4C=CC(=O)[C@]43C)[C@H]12 | -25 | -7 | 57* | -2 | 5 | 2 | . | 1 | 21*
O=C1NC(=O)N(c2ccc3c(c2)OCO3)C(=O)/C1=C/c1ccc(N2CCCC2)o1 | 143 | 2 | 42* | 1 | 8 | -29 | 124* | -14 | 83*
O=c1[nH]c(=O)n(Cc2ccco2)c(O)c1/C=N/N1CCCCCC1 | 0 | 5 | 6 | 0 | -1 | -1 | . | . | .
N#Cc1c(/N=C/c2c(O)n(Cc3ccco3)c(=O)[nH]c2=O)sc2c1CCCC2 | -3 | -1 | 43* | 0 | 7 | -1 | 73* | 10 | -2
COc1ccc2c(c1)C(NC(C)=O)CCc1cc(OC)c(OC)c(OC)c1-2 (stereo not drawn) | -2 | . | -8 | . | . | . | . | . | .
C=CCN1C(=O)/C(=C/c2ccc(Br)s2)C(=O)NC1=S | -6 | -14 | 37* | 0 | -3 | -6 | 81* | 13 | 3
